We go through eight compounds from ChEMBL document CHEMBL1148839, “Synthesis of new xanthone analogues and their biological activity test--cytotoxicity, topoisomerase II inhibition, and DNA cross-linking study” (Bioorg Med Chem Lett, 2007).

One assay has as its system MDA-MB-231. The assay can be described thus: Cytotoxicity against human MDA-MB-231 cells after 4 days by MTT assay. The note with it: MDA-MB-231, 96 h. In kind it is functional, cell-based. Put shortly:
(§1)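 Cells from ATCC seeded at 2-4×10^4 per well, attached overnight in medium with 10% FBS, 37 °C, 5% CO2. On day 1 medium replaced with medium containing graded compound concentrations. On day 4 MTT added (final 0.5 mg/mL), 4 h further incubation, DMSO solubilization, absorbance at 570 nm. IC50 from four-parameter logistic fit; each value average of four experiments.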
In general terms: Tetrazolium assays rely on reduction of a dye to a coloured formazan, in cell work by metabolically active cells.

A further assay relates to HCT-116. The assay can be described thus: Cytotoxicity against human HCT116 cells after 4 days by MTT assay. In kind it is functional, cell-based. Particulars: HCT-116, 96 h. Put shortly: as §1
The next assay has as its system MCF7. The assay can be described thus: Cytotoxicity against human MCF7 cells after 4 days by MTT assay. In kind it is functional, cell-based. The note with it: MCF7, 96 h. An outline of the steps: as §1
The subject of another assay is HeLa. The assay can be described thus: Cytotoxicity against human HeLa cells after 4 days by MTT assay. Type of assay: functional, cell-based. Particulars: 96 h. Put shortly:
as §1

The next assay deals with LNCaP. The assay can be described thus: Cytotoxicity against human LnCap cells after 4 days by MTT assay. Type of assay: functional, cell-based. The note with it: 96 h. Put shortly: as §1
The species entered for the next assay is Homo sapiens. The assay can be described thus: Inhibition of human topoisomerase 2-mediated DNA relaxation at 100 uM relative to etoposide. Put shortly:
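Relaxation assay: supercoiled pBR322 plasmid DNA (0.3 µg) incubated with 0.2 unit human topoisomerase II and compound (20 and 100 µM), 37 °C, 30 min. Etoposide as positive control. Inhibition ratio calculated from gel band densitometry.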

A further assay has as its system Escherichia coli. The assay can be described thus: Effect on pBR322 DNA cross linking activity after 1 hr. Put shortly: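 Linearized pBR322 DNA (0.5 µg) incubated with compound at 0, 10, 50, 100, 200 µM for 1 h at room temperature in 10 mM Tris-HCl pH 7.5. Run on 1.2% alkaline agarose gel (40 mM NaOH, 1 mM EDTA running buffer), neutralized, ethidium bromide stained, UV visualized.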

pIC50: −log10 of the molar value.

What is called pIC50 is the negative decadic logarithm of the IC50, by convention in mol/L. High values mean a small IC50, low ones a large IC50. With `O=c1c2ccccc2oc2cc(OCC3CO3)cc(O)c12` (configuration not stated), the pIC50 in the assay on MDA-MB-231 was less than 4.00; with HCT-116, 4.09; in the assay on MCF7, 4.16; with HeLa, 4.16; in the assay on LNCaP, 4.03.
As usually defined, the inhibition is the relative decrease from the control value, in per cent. Higher therefore signals a response far below the control. For `O=c1c2ccccc2oc2cc(OCC(O)CBr)cc(O)c12` (configuration not stated), the pIC50 was 4.12 in the assay on MDA-MB-231; 4.77 in the assay on HCT-116; 4.27 in the assay on MCF7; 4.01 in the assay with HeLa; 4.19 with LNCaP. Further, the inhibition in the assay listed under Homo sapiens was 57%.
Turning to `COc1cccc2c(=O)c3c(O)cc(OCC(O)CCl)cc3oc12` (configuration not stated), the pIC50 is 4.09 with MDA-MB-231; 4.50 in the assay on HCT-116; less than 4.00 with MCF7; 4.22 with HeLa; less than 4.00 in the assay on LNCaP.
Regarding `O=c1c2ccccc2oc2cc(OCC3CO3)cc(OCC3CO3)c12` (configuration not stated), the pIC50 is 4.89 with MDA-MB-231; 4.99 with HCT-116; 5.49 with MCF7; 4.63 with HeLa; 5.05 in the assay with LNCaP. The compound also returned an inhibition in the assay filed under Homo sapiens of 100%. Further, in the assay on Escherichia coli, the Activity entry was “Dose-dependent effect”.
As to `COc1cccc2c(=O)c3c(O)cc(OCC4CO4)cc3oc12` (configuration not stated), the pIC50 with MDA-MB-231, with HCT-116, with MCF7, in the assay with HeLa and in the assay on LNCaP was less than 4.00 in each case.
Turning to `COc1cccc2c1C(=O)c1c(O)c3c(c(O)c1C2=O)C[C@@](O)(C(=O)CO)C[C@@H]3O[C@H]1C[C@H](N)[C@H](O)[C@H](C)O1` [DOXORUBICIN], the pIC50 in the assay with MDA-MB-231 is 4.75; in the assay with HCT-116, 5.11; with HeLa it was 5.48; in the assay on LNCaP, 5.34.
Regarding `O=c1c2ccccc2oc2cc(OCC(O)CCl)cc(O)c12` (configuration not stated), the pIC50 in the assay with MDA-MB-231, with HCT-116, in the assay on MCF7, in the assay with HeLa and in the assay with LNCaP was less than 4.00 throughout.
For the compound `COc1cccc2c(=O)c3c(O)cc(OCC(O)CBr)cc3oc12` (configuration not stated), the pIC50 in the assay with MDA-MB-231 was 4.00; with HCT-116 it was less than 4.00; with MCF7, 4.01; in the assay with HeLa it was less than 4.00; in the assay on LNCaP, less than 4.00.
